Compound activity from PubChem.
Hits are enriched below; roughly 2.1% of the tested compounds scored in any of these assays.
RanGTP-Impb inh: inhibitors of RanGTP-importin-beta interaction, primary screen, biochemical, FRET, CFP-Ran, YFP-importin-beta, homogeneous; AID 2216, 2009; cell-free CFP-Ran/YFP-importin-beta FRET ratio; Ran GTPase (GTP-bound) - importin-beta complex; inhibition, % (concentration not given with the values); 300,000 tested, 1.1% active;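 active = more than half of the replicate wells show a fall in the fluorescence ratio signal beyond about 16%, limit read from the data, passing the limit was not always enough; inconclusive = exactly half of the replicate wells pass the set limit; inactive = fewer than half of replicates pass the limit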;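 note: 0% = DMSO wells and 100% = Ran loaded with GDP instead of GTP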
proKLK7 act: proKLK7 zymogen activators, primary screen, biochemical, fluorescence intensity; activation, % at 7 µM; purified proKLK7, EDANS-DABCYL substrate fluorescence; 100% is mature enzyme control, 0% vehicle; 370,000 tested, 0.9% active;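 active = activation above the mean of all tested compounds plus 3 SD, computed per campaign excluding outliers beyond control limits, cut at about 13% in these data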
Target sequence (P49862 whole entry, looked up): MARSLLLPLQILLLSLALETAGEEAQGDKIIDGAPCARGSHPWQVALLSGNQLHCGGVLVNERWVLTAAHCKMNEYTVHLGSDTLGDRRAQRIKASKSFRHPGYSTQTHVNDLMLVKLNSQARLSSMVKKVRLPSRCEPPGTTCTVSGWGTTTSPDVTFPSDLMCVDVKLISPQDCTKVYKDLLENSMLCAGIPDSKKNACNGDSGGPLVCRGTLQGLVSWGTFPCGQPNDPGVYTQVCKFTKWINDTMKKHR
MEX-5 binding: MEX-5 zinc finger RNA-binding disruptors – biochemical, C. elegans, fluorescence polarization, MLPCN library, primary screen; Zinc finger protein mex-5 (Caenorhabditis elegans), Q9XUB2; MEX-5/FITC-TCR2 RNA binding; hits give low values; activity score (negative = inhibition of binding), % at 10 µM; 300,000 tested, 0.38% active;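 active = inhibition past about -25% in most replicates, and total fluorescence under double the plate's negative control median, limit read from the data; inconclusive = replicates evenly split on the limit, or fluorescence at least double controls; inactive = too little inhibition in most replicates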;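 note: 0% = DMSO and -100% = 5 µM competing unlabeled TCR2 RNA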
Target sequence (Q9XUB2 whole entry, looked up): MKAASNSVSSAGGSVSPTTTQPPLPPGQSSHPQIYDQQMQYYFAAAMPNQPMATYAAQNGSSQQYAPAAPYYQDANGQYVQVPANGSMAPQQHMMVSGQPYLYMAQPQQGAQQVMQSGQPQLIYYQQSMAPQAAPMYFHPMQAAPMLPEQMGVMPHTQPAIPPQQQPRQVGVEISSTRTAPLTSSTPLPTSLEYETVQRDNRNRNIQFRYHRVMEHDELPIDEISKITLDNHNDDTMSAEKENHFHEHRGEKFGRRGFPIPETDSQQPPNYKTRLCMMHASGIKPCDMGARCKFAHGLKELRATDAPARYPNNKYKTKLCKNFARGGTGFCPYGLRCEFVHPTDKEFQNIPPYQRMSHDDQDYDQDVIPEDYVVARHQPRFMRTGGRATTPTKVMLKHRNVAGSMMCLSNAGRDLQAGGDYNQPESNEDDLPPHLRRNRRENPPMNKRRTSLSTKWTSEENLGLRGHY
Runt-CBFb FRET: inhibitors of RUNX1 Runt–CBFb binding, primary screen, biochemical, FRET, Cerulean-Runt, Venus-CBFb, uHTS | inhibition, % at 20 µM | Cerulean-Runt/Venus-CBFb FRET ratio 530/480, 1 h | 220,000 tested, 0.46% active | Runt-related transcription factor 1 (Homo sapiens) + Core-binding factor subunit beta … | AID 1496, 2009;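 active = inhibition over about 50% at 20 µM in the single-dose screen, limit read from the data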;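 note: 0% = DMSO wells and 100% = excess unlabeled CBFb competitor control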
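System: Cerulean-labeled Runt domain protein | Quantity: 100 nM of each labeled protein | Schedule: 1 h compound exposure, room temperature | Detection: Fluorescence energy transfer, 422 nm excitation, 530/480 nm emission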
Runt-SMMHC FRET: inhibitors of RUNX1 Runt–CBFb-SMMHC binding, primary screen, biochemical, FRET, Cerulean-Runt, Venus-CBFb-SMMHC, uHTS; Runt-related transcription factor 1 (Homo sapiens) + Core-binding factor subunit beta …; Cerulean-Runt/Venus-CBFb-SMMHC FRET ratio 530/480, 1 h; inhibition, % at 20 µM; 220,000 tested, 0.74% active;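 active = mean inhibition across duplicate retests at 20 µM reaching about 50%, limit read from the data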;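 note: 0% = DMSO wells and 100% = wells with excess untagged CBFb-SMMHC; inhibitors lower the FRET ratio by blocking Runt binding to CBFb-SMMHC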
Numbers without * were called inactive.

How did O=c1cc(O)sc2ccccc12 do in these assays?
RanGTP-Impb inh: 16.5*; proKLK7 act: -0.4; MEX-5 binding: -3.3; Runt-CBFb FRET: 0.1; Runt-SMMHC FRET: 2.7

Results for CCCOc1ccc2c(C)c(CC(=O)OC)c(=O)oc2c1 ?
RanGTP-Impb inh: -2.0; proKLK7 act: 6.8; MEX-5 binding: -3.2; Runt-CBFb FRET: -1.7; Runt-SMMHC FRET: 2.1

Results for CCOC(=O)c1[nH]c2c(c1-c1ccccc1)C(=O)CC(c1ccc(OC)c(OC)c1)C2 (configuration not stated) ?
RanGTP-Impb inh: 1.3; proKLK7 act: -0.1; MEX-5 binding: -0.6; Runt-CBFb FRET: 101.6*; Runt-SMMHC FRET: 3.4

How did N#CC(C#N)=Cc1c(N2CCN(c3ccccc3)CC2)nc2ccccn2c1=O do in these assays?
RanGTP-Impb inh: inconclusive; proKLK7 act: 1.4; MEX-5 binding: -3.6

Results for CCc1c(C)nc(SCC(=O)c2cccs2)c(C#N)c1C ?
RanGTP-Impb inh: 6.9; proKLK7 act: 0.7; MEX-5 binding: -33.6*; Runt-CBFb FRET: -21.4; Runt-SMMHC FRET: -24.3

What do the screens show for `O=C(NNc1ccccc1)C(=O)NNS(=O)(=O)c1ccc([N+](=O)[O-])cc1`?
RanGTP-Impb inh: 3.7; proKLK7 act: 0.0; MEX-5 binding: -35.1*; Runt-CBFb FRET: 2.6; Runt-SMMHC FRET: -2.1

Results for O=C(NCc1cccnc1)c1csc([C@@H]2C[C@H](O)[C@@H](CO)O2)n1 ?
proKLK7 act: 0.0

How did Cc1ncc(CO)c(/C=N/NC(=S)Nc2ccc(C(C)C)cc2)c1O do in these assays?
RanGTP-Impb inh: 0.1; proKLK7 act: -63.9; MEX-5 binding: 0.9; Runt-CBFb FRET: 17.4; Runt-SMMHC FRET: 1.9

Results for COCCNC(=O)/C(C#N)=C/c1c(N2CCN(C)CC2)nc2ccccn2c1=O ?
RanGTP-Impb inh: 97.4*; proKLK7 act: 9.8; MEX-5 binding: 0.1

How did O=C(Nc1ccc2nc(-c3ccco3)c(-c3ccco3)nc2c1)N1CCCCCC1 do in these assays?
RanGTP-Impb inh: 79.8*; MEX-5 binding: -10.8; Runt-CBFb FRET: -17.7; Runt-SMMHC FRET: -126.2

Results for COCC1CN(CCc2ccc(F)cc2)S(=O)(=O)c2c(OCCN3C(=O)[C@@H]4[C@H](C3=O)[C@@H]3C=C[C@H]4C3)cccc2O1 (some centres not stated) ?
proKLK7 act: 1.0

What do the screens show for `NS(=O)(=O)c1cc2c(cc1Cl)NC(C1CC3C=CC1C3)NS2(=O)=O` (configuration not stated)?
proKLK7 act: 0.4

How did NC(=S)N/N=C/c1ccccc1OC(=O)/C=C/c1ccccc1 do in these assays?
RanGTP-Impb inh: 1.9; proKLK7 act: 1.8; MEX-5 binding: -1.6

What do the screens show for `O=C(NNC(=O)c1cc(Cl)ccc1[N+](=O)[O-])c1csc(N2CCOCC2)n1`?
proKLK7 act: -0.1; MEX-5 binding: -31.1*

How did CC1(C)Cc2c(ccc3ccccc23)C(=O)N1 do in these assays?
RanGTP-Impb inh: -1.0; proKLK7 act: 0.6; MEX-5 binding: -1.2; Runt-CBFb FRET: 0.2; Runt-SMMHC FRET: 2.2

What do the screens show for `Cc1ccc(C(=O)/C=C/NCc2ccc(F)cc2)cc1`?
RanGTP-Impb inh: 30.6*; proKLK7 act: -2.2; MEX-5 binding: -0.7; Runt-CBFb FRET: 2.4; Runt-SMMHC FRET: -1.1

What do the screens show for `c1cc(Nc2cccc3nccnc23)c2nccnc2c1`?
RanGTP-Impb inh: -6.6; proKLK7 act: -0.8; MEX-5 binding: -29.2*; Runt-CBFb FRET: 0.2; Runt-SMMHC FRET: -12.7

Results for COCCCNC(=O)C(C#N)c1nc2ccccc2nc1N1CCCC1 (configuration not stated) ?
RanGTP-Impb inh: 54.3*; proKLK7 act: 0.5; MEX-5 binding: inconclusive

How did Cc1ncc(CO)c(/C=N/NC(=O)c2cc(Br)ccc2O)c1O do in these assays?
RanGTP-Impb inh: 1.9; proKLK7 act: -1.7; MEX-5 binding: -82.0*; Runt-CBFb FRET: 0.6; Runt-SMMHC FRET: -25.0

What do the screens show for `COc1ccc(/C=C2\CC3(OC(=O)c4ccco4)CCCN2C3)cc1` (configuration not stated)?
proKLK7 act: -0.9

How did CCN1CCc2c(sc(NC(=S)NC(=O)c3ccc(Cl)cc3)c2C(N)=O)C1 do in these assays?
RanGTP-Impb inh: 81.3*; proKLK7 act: 1.1; MEX-5 binding: -1.3; Runt-CBFb FRET: 118.6*; Runt-SMMHC FRET: 59.9*

How did CCC(=O)Nc1ccc2c(c1)OC[C@@H](C)N(C(=O)c1ccccn1)C[C@@H](C)[C@@H](OC)CN(C)C2=O do in these assays?
proKLK7 act: -0.1

What do the screens show for `Cc1ccc(Cn2c(=N)c(C(=O)NCCN3CCOCC3)cc3c(=O)n4ccccc4nc32)cc1`?
RanGTP-Impb inh: -1.3; proKLK7 act: 0.8; MEX-5 binding: -2.4

What do the screens show for `Cc1ccc(N/C=C2/Sc3ccccc3NC2=O)cc1`?
RanGTP-Impb inh: -1.6; proKLK7 act: -0.5; MEX-5 binding: -53.6*; Runt-CBFb FRET: 35.9; Runt-SMMHC FRET: -8.1

Results for CCNc1nn2ccccc2c1/C=C(\C#N)C(=O)OCC ?
RanGTP-Impb inh: 10.6; proKLK7 act: 0.5; MEX-5 binding: -63.3*; Runt-CBFb FRET: 2.1; Runt-SMMHC FRET: 9.0

What do the screens show for `Nc1nnc(CCC2CCCCC2)s1`?
RanGTP-Impb inh: 0.0; proKLK7 act: 0.4; MEX-5 binding: -1.3; Runt-CBFb FRET: -0.2; Runt-SMMHC FRET: 0.3

How did O=C(Nc1ccc(OC(F)(F)F)cc1)Nc1c(-c2ccc(F)cc2)nc2ncccn12 do in these assays?
proKLK7 act: -2.8

How did CCCCOc1ccc(OCCNC(=O)C2CCCN2C(=O)Nc2ccccc2)cc1 (configuration not stated) do in these assays?
RanGTP-Impb inh: 8.2; proKLK7 act: 0.4; MEX-5 binding: 0.2

Results for CCCCN(CCCC)c1nc2ccccc2nc1NS(=O)(=O)c1ccc(NC(C)=O)cc1 ?
RanGTP-Impb inh: 3.1; proKLK7 act: -0.1; MEX-5 binding: -2.5; Runt-CBFb FRET: 20.2; Runt-SMMHC FRET: 69.6*

How did CC1(C(=O)Nc2ccc3nc[nH]c3c2)CCN1C(=O)C1(c2ccccc2)CCCC1 (configuration not stated) do in these assays?
proKLK7 act: -0.2

How did CCOCCCNc1nc2c(-c3ccccc3)nnn2c2ccccc12 do in these assays?
RanGTP-Impb inh: 33.7*; proKLK7 act: -5.1; MEX-5 binding: 1.4; Runt-CBFb FRET: -4.9; Runt-SMMHC FRET: -3.3

Results for CC1=NN(C(N)=S)C(=O)C1N=Nc1cccc(C(=O)O)c1 (configuration not stated) ?
RanGTP-Impb inh: inconclusive; proKLK7 act: 0.0; MEX-5 binding: -30.0*
